Sequences and labels used below:
B1: tRNA (parent)
chain: GUUCCGUUGGCGUAAUGGUAACGCGUCUCCCUCCUAAGGAGAAGACUGCGGGUUCGAGUCCCGUACGGAACG

167 variants from the RNAGym collection of RNA variant scans (doi:10.1126/science.aae0568) can be followed below.

Fewer inactive variants are shown than the library holds.

The variants in the data set derive from B1. The data set can be described thus: yeast fitness relative to wild type (ratio to wild type); higher = fitter; tRNA-Arg(CCU), competitive growth, 37 C, YPD. Put shortly: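 Genotype frequency changes were the basis for Darwinian fitness relative to wild type. The frequencies came from 100-nucleotide paired-end sequencing of gene amplicons from the start population and each end population of pooled yeast strains with tRNA-Arg(CCU) gene variants at the native locus. Competition ran in YPD at 37°C for 24 hours in six replicates, genotypes needed ≥ 100 starting reads, and estimates < 0.5 were set to 0.5.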
With G18C U26A U53C, the yeast fitness came out at 0.549.

Regarding G18U G39A, the yeast fitness is 0.594.

For the variant U19A U53A, the yeast fitness is 0.553.

Regarding U19G C29A A69U, the yeast fitness is at most 0.5.

For the variant U19G A21U C29G, the yeast fitness came to 0.62.

As for U19A C30G G39C U53C C55A, the yeast fitness was at most 0.5.

In the case of U19C C31A G50U C62G, the yeast fitness was at most 0.5.

On to U19A G44A A69C, for which the yeast fitness was determined as 0.685.

For the variant U19C C46U A69U, the yeast fitness stood at 0.804.

For the variant U19A U59G, the yeast fitness is 0.793.

Regarding U19A U59A, the yeast fitness was 0.845.

U19C C24G A37U U47A C66A: the yeast fitness was at most 0.5.

Consider G18C U35G G41C G56A A65G C66U, for which the yeast fitness is at most 0.5.

With U19C C31U G56A G68C, the yeast fitness is at most 0.5.

On to U19A U32A A36G, for which the yeast fitness is at most 0.5.

Regarding U19C A20C C31G A65C, the yeast fitness was at most 0.5.

For G18U A45U U59C, the yeast fitness came to 0.542.

U19C G50A C55A A65U: the yeast fitness was at most 0.5.

Take U19A C27A A45C: the yeast fitness is 0.557.

As to U19G A20U C30U G48A A70U, the yeast fitness is at most 0.5.

Consider U19A G39C A69U, for which the yeast fitness is 0.574.

Regarding U19C G38A, the yeast fitness amounted to 1.01.

As to U19A C62U, the yeast fitness was 0.931.

Consider U19C A45C C61A, for which the yeast fitness is at most 0.5.

On to U19A C24G, for which the yeast fitness amounted to 0.633.

Turning to U19A C24U, the yeast fitness came out at 1.03.

As for U19A C24A, the yeast fitness was found to be 0.598.

In the case of U19C A21U C22A C49U, the yeast fitness was determined as 0.536.

As for U19C U28C C29G A57U, the yeast fitness was at most 0.5.

With U19C U26C G41C A43U A57G, the yeast fitness is at most 0.5.

Regarding U19A C29G G48A C61A, the yeast fitness turned out to be 0.683.

Turning to U19A G38C C60A, the yeast fitness was at most 0.5.

Regarding U19A A40G, the yeast fitness was found to be 0.75.

On to U19A U47A C61A, for which the yeast fitness was 0.549.

Take U19G A20U G52A: the yeast fitness amounted to 0.698.

With U19A U26C C30A A43C, the yeast fitness was at most 0.5.

Regarding U19G A57G C66U, the yeast fitness is at most 0.5.

Consider U19C A36C G41C, for which the yeast fitness is at most 0.5.

For U19G A20C U26C G41A G63A C66U, the yeast fitness was at most 0.5.

Consider U19A U26C C49G C66G, for which the yeast fitness is at most 0.5.

Consider U19A A42U C46G, for which the yeast fitness amounted to 0.988.

As to U19A C30U G38C U53G, the yeast fitness is at most 0.5.

With U19A C31G A70U, the yeast fitness amounted to 0.919.

For the variant U19C C33A C34G, the yeast fitness was at most 0.5.

In the case of U19C C22U U32G C34U A40G A57U A70U, the yeast fitness is at most 0.5.

U19C C27U C55G: the yeast fitness was 0.544.

As for U19A C31G A65U, the yeast fitness was determined as 0.582.

For G18C U19G A45C G67A, the yeast fitness was at most 0.5.

For U19C A20C C33U A69C, the yeast fitness was at most 0.5.

As to G18C G48A C66U, the yeast fitness came out at 0.545.

For U19C A20C C31G G67A, the yeast fitness was at most 0.5.

For the variant G18C U28A A42U, the yeast fitness is at most 0.5.

In the case of U19G A42U C55U, the yeast fitness is 0.692.

As for U19A C30G A36G A57U A65U, the yeast fitness is at most 0.5.

For the variant U19A C22G A45U C49U U64A, the yeast fitness is at most 0.5.

As to U19A C49G U59C C60G C62G, the yeast fitness is at most 0.5.

For the variant U19A A36U, the yeast fitness was 0.653.

Turning to U19C G58A, the yeast fitness was determined as 0.961.

In the case of G18C U28C, the yeast fitness amounted to 0.663.

Take U19C U54C: the yeast fitness turned out to be 0.879.

For the variant U19C U54A, the yeast fitness was found to be 0.559.

Regarding U19A U26A C29A C46G U54A, the yeast fitness turned out to be 0.603.

As to U19C G48C C55U, the yeast fitness is at most 0.5.

For G18U C31U G63A, the yeast fitness came to 0.527.

U19C C29G U54A A65C: the yeast fitness is at most 0.5.

Consider U19C A43U C62A, for which the yeast fitness came to 0.628.

On to U19C C55A, for which the yeast fitness stood at 0.601.

Turning to U19A C66A, the yeast fitness worked out at 0.607.

On to U19A C66G, for which the yeast fitness was found to be 0.686.

Take U19A C66U: the yeast fitness was 0.996.

Take U19C G63A: the yeast fitness amounted to 0.918.

U19A C22G C30G A42G C46G: the yeast fitness worked out at 0.741.

Turning to U19G A37G C66U, the yeast fitness turned out to be 0.639.

For the variant G18C G51C C61G A70C, the yeast fitness is at most 0.5.

U19C U26G A36C: the yeast fitness is at most 0.5.

As to U19G C24A A40C A45U, the yeast fitness is at most 0.5.

In the case of U19C C31A, the yeast fitness was found to be 0.768.

Take U19C C27A C30U G56C: the yeast fitness was at most 0.5.

Take U19A C46U A57C A70C: the yeast fitness is at most 0.5.

For the variant U19C U28C G68C, the yeast fitness came to 0.67.

In the case of G18C U47A A70U, the yeast fitness is at most 0.5.

As for G18C U26C U28A A65U, the yeast fitness was at most 0.5.

Consider U19A C27A C31A G52A G58C A70G, for which the yeast fitness was at most 0.5.

As to U19A A43C A69U, the yeast fitness was 0.56.

Take U19C C27A U54G: the yeast fitness was at most 0.5.

For U19C C27G U47A, the yeast fitness was at most 0.5.

As to U19G C24A C34G, the yeast fitness came to 0.75.

In the case of U19G A20U U53A G56A A65U, the yeast fitness is at most 0.5.

For U19G C29U A70C, the yeast fitness is at most 0.5.

For U19A C55U, the yeast fitness stood at 0.694.

With U19C C34U A43U G63A A70C, the yeast fitness was at most 0.5.

Consider U19A C27A C31A A57C, for which the yeast fitness was 0.799.

On to U19A G50A, for which the yeast fitness stood at 0.795.

In the case of U19C C29U A43G, the yeast fitness is 0.677.

Take U19C A20C C33U U35A C49A A69U: the yeast fitness was at most 0.5.

With G18C G48A U53G, the yeast fitness is at most 0.5.

Turning to U19A C22U A37C G38C, the yeast fitness stood at 0.516.

For U19C A20U A42C A65C A69U, the yeast fitness is at most 0.5.

For the variant U19A A20C A21G C30G C55G, the yeast fitness was determined as 0.573.

As to U19A C24U G38A U54C C62U C66A, the yeast fitness is at most 0.5.

Turning to U19C A21U A40U, the yeast fitness amounted to 0.641.

As for U19A C22U U32C C60G, the yeast fitness was at most 0.5.

On to G18U C30U C49G, for which the yeast fitness was at most 0.5.

With G18C U19C A21G C61U, the yeast fitness was at most 0.5.

As for U19C A21G C22U, the yeast fitness was 0.552.

For U19A C24U A69U, the yeast fitness amounted to 0.746.

For the variant U19G A37G, the yeast fitness came out at 0.76.

U19C G38C C62G: the yeast fitness is at most 0.5.

Regarding U19A A37C, the yeast fitness amounted to 0.778.

As to U19A A37U, the yeast fitness turned out to be 0.747.

U19C U26G: the yeast fitness is 0.815.

As to U19C U26C, the yeast fitness was found to be 0.928.

Consider U19C C46A C60G G67C, for which the yeast fitness is at most 0.5.

Consider G18C G41C A43C C55U, for which the yeast fitness was at most 0.5.

U19A U35A A36U C55G G56C: the yeast fitness is at most 0.5.

Regarding U19C G68C, the yeast fitness worked out at 0.83.

As for U19A C30A A45U G50C, the yeast fitness is 0.62.

As to U19C C31U C33G G41A C49G U54C, the yeast fitness is at most 0.5.

In the case of G18C U19G A20G C33A U35C C66A, the yeast fitness is at most 0.5.

For the variant G18C G51A A69G, the yeast fitness was at most 0.5.

Take U19C C30G: the yeast fitness was found to be 0.645.

For G18U U32C A45G A57G, the yeast fitness was at most 0.5.

With U19C C46A A57C A70C, the yeast fitness was at most 0.5.

Consider U19A G48A A69U, for which the yeast fitness stood at 0.966.

Turning to U19C G38C G44C C46A A70G, the yeast fitness was 0.574.

Regarding U19C C29G C61U C66A, the yeast fitness was at most 0.5.

Turning to U19A A43U, the yeast fitness came to 1.

For the variant U19C A37C C62A U64C, the yeast fitness is at most 0.5.

U19A U28A U53G: the yeast fitness was at most 0.5.

Consider U19C G23C C61G, for which the yeast fitness was at most 0.5.

With U19C C31U C34U A57C, the yeast fitness is at most 0.5.

For the variant U19A C27U C55U, the yeast fitness was 0.572.

As for U19A U26C, the yeast fitness worked out at 0.834.

For U19A U26A, the yeast fitness came out at 0.907.

In the case of U19A C31G G38C A40C G56A, the yeast fitness stood at 0.569.

Regarding U19A C24G C33G C34G, the yeast fitness was determined as 0.528.

As to U19A C30G, the yeast fitness is 0.671.

For U19A C34G A43C C49U, the yeast fitness is at most 0.5.

Regarding U19C A20G A37G, the yeast fitness was at most 0.5.

U19A A21G C27U C33U: the yeast fitness is at most 0.5.

With G18C G58C, the yeast fitness was determined as 0.635.

For G18C G58A, the yeast fitness was found to be 0.701.

Regarding U19G A42C A43C, the yeast fitness was determined as 0.951.

In the case of U19A C27U A45U C62A, the yeast fitness is at most 0.5.

For the variant U19C C62A, the yeast fitness is 0.713.

As for U19C C62G, the yeast fitness worked out at 0.832.

Turning to U19C A21G U26G, the yeast fitness is 1.01.

Take U19A C24U C29A U54A: the yeast fitness is at most 0.5.

In the case of G18C U59A, the yeast fitness was 0.631.

With U19G A20U C27G G58A, the yeast fitness was 0.527.

As to U19G A65G, the yeast fitness came out at 1.03.

In the case of U19C C30U C55G G58C, the yeast fitness was found to be 0.533.

Take U19A A21G C27U C33U G67C: the yeast fitness was at most 0.5.

As to U19C A20C C33U U35A G58A, the yeast fitness was at most 0.5.

On to U19A G52C, for which the yeast fitness was determined as 0.656.

U19C C24U C31G U35A C61A A69C: the yeast fitness is at most 0.5.

Consider G18C U19A A36U, for which the yeast fitness was at most 0.5.

For the variant U19G A20U C27G, the yeast fitness was at most 0.5.

Turning to U19G A20U C27A, the yeast fitness was found to be 0.587.

For U19A C24U G38A U54C C55U C66A, the yeast fitness is at most 0.5.

Turning to U19C G44C G58A A65G, the yeast fitness is 0.987.

As for U19G A69C, the yeast fitness stood at 0.856.

Regarding U19G A69U, the yeast fitness came out at 0.892.

For U19A A21U, the yeast fitness stood at 0.854.

As for U19G A20U A69U, the yeast fitness turned out to be 0.86.

Take U19C G50A C55A G63A C66A: the yeast fitness is at most 0.5.

Regarding U19A G48A, the yeast fitness is 1.05.
